The test system of the assay is U373 MG. The experiment in a line: Inhibitory concentration against YOPRO-1 dye uptake in U373MG cells stably expressing human P2X purinoceptor 7 using fluorescence assay. The assay is classed as functional, cell-based, U-373MG ATCC. Summed up:
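U373 cells stably expressing human P2X7 were grown overnight on collagen-coated plates at 35,000 cells/well. They were then preincubated 20 min at 37°C with increasing compound concentrations, in duplicate, in Mg²⁺/Ca²⁺-free HBSS. YO-PRO-1 iodide and then Bz-ATP were added, followed by 1.5 h at 37°C. Fluorescence was read at 485/530 nm against a no-compound control, and IC50 came from a nonlinear sigmoidal fit; means of duplicates, one or two experiments.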

For the molecule `Clc1ccccc1CCC1=N[C@H](c2ccccc2)[C@H](c2ccccc2)N1`, 70 nM corresponded to half-maximal inhibition (IC50).

Turning to `c1ccc(C(CC2=N[C@H](c3ccccc3)[C@H](c3ccccc3)N2)c2ccccc2)cc1`, the IC50 amounted to 320 nM.

`Cc1ccccc1CCC1=N[C@H](c2ccccc2)[C@H](c2ccccc2)N1` came in with an IC50 of 70 nM.

Take `Cc1ccccc1CC1=N[C@H](c2ccccc2)[C@H](c2ccccc2)N1`: the IC50 is 320 nM.

`c1ccc([C@H]2N=C(C3Cc4ccccc4C3)N[C@H]2c2ccccc2)cc1` displayed an IC50 of 50 nM.

For `C[C@H](C1=N[C@H](c2ccccc2)[C@H](c2ccccc2)N1)c1ccccc1`, the IC50 came to 110 nM.

Take `c1ccc([C@H]2C[C@@H]2C2=N[C@H](c3ccccc3)[C@H](c3ccccc3)N2)cc1`: the IC50 was more than 1000 nM.

For the molecule `c1ccc(CCCCC2=N[C@H](c3ccccc3)[C@H](c3ccccc3)N2)cc1`, the IC50 amounted to 610 nM.

In turn, `Cc1ccc(CC2=N[C@H](c3ccccc3)[C@H](c3ccccc3)N2)cc1` registered an IC50 of 80 nM.

`c1ccc([C@H]2N=C(CC3Cc4ccccc4C3)N[C@H]2c2ccccc2)cc1` had an IC50 of 240 nM.

For the molecule `Fc1ccc(CCC2=N[C@H](c3ccccc3)[C@H](c3ccccc3)N2)cc1F`, half-maximal inhibition (IC50) required 120 nM.

Turning to `Clc1ccccc1CC1=N[C@H](c2ccccc2)[C@H](c2ccccc2)N1`, the IC50 was determined as 160 nM.

`Clc1cccc(CCC2=N[C@H](c3ccccc3)[C@H](c3ccccc3)N2)c1` yielded an IC50 of 120 nM.

For the molecule `CC(Cc1ccccc1)C1=N[C@H](c2ccccc2)[C@H](c2ccccc2)N1` (some centres not stated), 570 nM corresponded to half-maximal inhibition (IC50).

`Fc1cccc(CCC2=N[C@H](c3ccccc3)[C@H](c3ccccc3)N2)c1` came in with an IC50 of 40 nM.

Molecule `C[C@@H](CC1=N[C@H](c2ccccc2)[C@H](c2ccccc2)N1)c1ccccc1` registered an IC50 of 30 nM.

In turn, `CC(C)(CC1=N[C@H](c2ccccc2)[C@H](c2ccccc2)N1)c1ccccc1` returned an IC50 of 10 nM.

The molecule `Cc1ccc(CCC2=N[C@H](c3ccccc3)[C@H](c3ccccc3)N2)cc1` yielded an IC50 of 2190 nM.

The molecule `Fc1ccc(CC2=N[C@H](c3ccccc3)[C@H](c3ccccc3)N2)cc1` yielded an IC50 of 80 nM.

The molecule `Clc1ccc(CC2=N[C@H](c3ccccc3)[C@H](c3ccccc3)N2)cc1` gave an IC50 of 270 nM.

`COc1ccccc1CCC1=N[C@H](c2ccccc2)[C@H](c2ccccc2)N1` came in with an IC50 of 830 nM.

`Fc1cccc(CC2=N[C@H](c3ccccc3)[C@H](c3ccccc3)N2)c1` showed an IC50 of 80 nM.

The molecule `COc1ccc(CCC2=N[C@H](c3ccccc3)[C@H](c3ccccc3)N2)cc1` returned an IC50 of more than 3000 nM.

In turn, `c1ccc(CCC2=N[C@H](c3ccccc3)[C@H](c3ccccc3)N2)cc1` returned an IC50 of 80 nM.

`COc1ccc(CCC2=N[C@H](c3ccccc3)[C@H](c3ccccc3)N2)cc1OC` showed an IC50 of more than 3000 nM.

In the case of `FC(F)(F)c1ccc(CC2=N[C@H](c3ccccc3)[C@H](c3ccccc3)N2)cc1`, the IC50 was 400 nM.

`Clc1cccc(CC2=N[C@H](c3ccccc3)[C@H](c3ccccc3)N2)c1` showed an IC50 of 30 nM.

With `Fc1ccc(CC2=N[C@H](c3ccccc3)[C@H](c3ccccc3)N2)cc1F`, the IC50 was determined as 30 nM.

`Fc1ccc(CCC2=N[C@H](c3ccccc3)[C@H](c3ccccc3)N2)cc1`: half-maximal inhibition (IC50) required 220 nM.

In the case of `c1ccc(CCCC2=N[C@H](c3ccccc3)[C@H](c3ccccc3)N2)cc1`, the IC50 stood at 540 nM.

For `c1ccc(C2=N[C@@H](c3ccccc3)[C@@H](c3ccccc3)N2)cc1`, the IC50 amounted to 3800 nM.

For `COc1cccc(CC2=N[C@H](c3ccccc3)[C@H](c3ccccc3)N2)c1OC`, the IC50 was more than 3000 nM.

In turn, `Fc1ccccc1CC1=N[C@H](c2ccccc2)[C@H](c2ccccc2)N1` came in with an IC50 of 580 nM.

`Clc1ccc(CCC2=N[C@H](c3ccccc3)[C@H](c3ccccc3)N2)cc1Cl` showed an IC50 of 1400 nM.

With `Clc1ccc(CCC2=N[C@H](c3ccccc3)[C@H](c3ccccc3)N2)cc1`, the IC50 is more than 1000 nM.

On to `Fc1ccccc1CCC1=N[C@H](c2ccccc2)[C@H](c2ccccc2)N1`, for which the IC50 came out at 160 nM.

`Fc1cccc(CC2=N[C@H](c3ccccc3)[C@H](c3ccccc3)N2)c1F` yielded an IC50 of 930 nM.

These data come from ChEMBL document CHEMBL1144254, “Synthesis and SAR of novel 4,5-diarylimidazolines as potent P2X7 receptor antagonists” (Bioorg Med Chem Lett, 2005).
